Data: ChEMBL document CHEMBL1123290, “Synthesis, antimalarial activity, and quantitative structure-activity relationships of tebuquine and a series of related 5-[(7-chloro-4-quinolinyl)amino]-3-[(alkylamino)methyl] [1,1'-biphenyl]-2-ols and N omega-oxides” (1986)

Key:
Format in all cases: functional
Plasmodium berghei [1] = assay: Change in mean survival time for control (average 6.2 days) versus treated mice (Mus musculus) after 320 mg/kg subcutaneous dose
Plasmodium berghei [2] = assay: Change in mean survival time of Plasmodium berghei infected mice (Mus musculus) after 5 mg/kg subcutaneous dose
Plasmodium berghei [3] = assay: Antimalarial activity as 60-day survivors in infected mice (Mus musculus) after single 320mg/kg subcutaneous dose 72 hr post infection
Outline: (§1)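 Mice were infected with a normal drug-sensitive Plasmodium berghei strain. At 72 h postinfection each received one subcutaneous dose of compound dissolved or suspended in peanut oil, in five-mouse groups per dose. The read-out was the number of mice alive at 60 days postinfection, which were scored as cured.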

Plasmodium berghei [4] = assay: Change in mean survival time for control (average 6.2 days) versus treated mice (Mus musculus) after 20 mg/kg subcutaneous dose
Plasmodium berghei [5] = assay: (§2) Change in mean survival time for control (average 6.2 days) versus treated mice (Mus musculus) 72 hrs after […] subcutaneous dose
Plasmodium berghei [6] = assay: Change in mean survival time of Plasmodium berghei infected mice (Mus musculus) on 1.25 mg/kg subcutaneous dose
Plasmodium berghei [7] = assay: Antimalarial activity as 60-day survivors in Plasmodium berghei infected mice (Mus musculus) after single 160mg/kg subcutaneous dose 72 hr post infection; outline: as §1
Plasmodium berghei [8] = assay: Change in mean survival time in control (average 6.2 days) versus treated mice (Mus musculus) after 80 mg/kg subcutaneous dose
Mus musculus [9] = assay: Antimalarial activity of compound administered as a single subcutaneous dose of 10mg/kg, 72 hrs post infection measured as number of mice (Mus musculus) surviving at 60 days post infection; outline: as §1
Plasmodium berghei [10] = assay: Difference in mean survival time of Plasmodium berghei infected mice (Mus musculus) after 10 mg/kg subcutaneous dose
Plasmodium berghei [11] = assay: Antimalarial activity as 60-day survivors in infected mice (Mus musculus) after single 20 mg/kg subcutaneous dose 72hr post infection; outline: as §1
Mus musculus [12] = assay: Antimalarial activity, administered as a single subcutaneous dose of 80 mg/kg, 72 hrs post infection measured as number of mice (Mus musculus) surviving at 60 days post infection; outline: as §1
Plasmodium berghei [13] = assay: Change in mean survival time for control (average 6.2 days) versus treated mice (Mus musculus) after 40 mg/kg subcutaneous dose
Plasmodium berghei [14] = assay: Change in mean survival time of Plasmodium berghei infected mice (Mus musculus) after […] subcutaneous dose
Mus musculus [15] = assay: Antimalarial activity, administered as a single subcutaneous dose of 640 mg/kg, 72 hrs post infection measured as number of mice (Mus musculus) surviving at 60 days post infection; outline: as §1
Mus musculus [16] = assay: Antimalarial activity, administered as a single subcutaneous dose of 40 mg/kg, 72 hrs post infection measured as number of mice (Mus musculus) surviving at 60 days post infection; outline: as §1
Plasmodium berghei [17] = assay: as §2; remark: listed apart in the source
Plasmodium berghei [18] = assay: Change in mean survival time for control (average 6.2 days) versus treated mice (Mus musculus) 72 hrs after 20 mg/kg subcutaneous dose
Plasmodium berghei [19] = assay: Change in mean survival time for control (average 6.2 days) versus treated mice (Mus musculus) 72 hrs after 160 mg/kg subcutaneous dose
Plasmodium berghei [20] = assay: Change in mean survival time for control (average 6.2 days) versus treated mice (Mus musculus) 72 hrs after 640 mg/kg subcutaneous dose
Plasmodium berghei [21] = assay: Change in mean survival time for control (average 6.2 days) versus treated mice (Mus musculus) 72 hrs after 10 mg/kg subcutaneous dose
Plasmodium berghei [22] = assay: Difference in mean survival time in mice (Mus musculus) (control = 6.2 days) after single 40mg/kg subcutaneous dose 72hr post infection
Plasmodium berghei [23] = assay: Change in mean survival time for control (average 6.2 days) versus treated mice (Mus musculus) 72 hrs after […] subcutaneous dose
Plasmodium berghei [24] = assay: Change in mean survival time for control (average of 6.2 days) versus treated mice (Mus musculus) 72 hrs after 80 mg/kg subcutaneous dose
Plasmodium berghei [25] = assay: Change in mean survival time for control (average 6.2 days) versus treated mice (Mus musculus) 72 hrs after 320 mg/kg subcutaneous dose
Plasmodium berghei [26] = assay: Antimalarial activity in primary screen
Plasmodium berghei [27] = assay: Change in mean survival time for control (average 6.2 days) versus treated mice (Mus musculus) 72 hrs after 5 mg/kg subcutaneous dose
Mus musculus [28] = assay: Antimalarial activity of compound administered as a single subcutaneous dose of 5mg/kg, 72-h postinfection measured as number of mice (Mus musculus) surviving at 60 days postinfection; outline: as §1
Plasmodium berghei [29] = assay: Change in mean survival time for control (average 6.2 days) versus treated mice (Mus musculus) after 160 mg/kg subcutaneous dose

| SMILES | Delta MST (Plasmodium berghei [2]) | No. of mice cured (Plasmodium berghei [3]) | Delta MST (Plasmodium berghei [4]) | Delta MST (Plasmodium berghei [5]) | No. of mice cured (Plasmodium berghei [7]) | No. of mice cured (Mus musculus [9]) | No. of mice cured (Plasmodium berghei [11]) | No. of mice cured (Mus musculus [12]) | No. of mice cured (Mus musculus [15]) | No. of mice cured (Mus musculus [16]) | Delta MST (Plasmodium berghei [18]) | Delta MST (Plasmodium berghei [19]) | Delta MST (Plasmodium berghei [20]) | Delta MST (Plasmodium berghei [21]) | Delta MST (Plasmodium berghei [22]) | Delta MST (Plasmodium berghei [23]) | Delta MST (Plasmodium berghei [24]) | Delta MST (Plasmodium berghei [25]) | ED30 (Plasmodium berghei [26]) | Delta MST (Plasmodium berghei [27]) | further results |
| --- | --- | --- | --- | --- | --- | --- | --- | --- | --- | --- | --- | --- | --- | --- | --- | --- | --- | --- | --- | --- | --- |
| CN(C)Cc1cc(Nc2cc[n+]([O-])c3cc(Cl)ccc23)cc(-c2ccc(Cl)cc2)c1O | 17.6 days | 3 | 27.8 days | 0 days | 5 | 1 | 3 | 3 | 1 | 3 |  |  |  |  |  |  |  |  |  |  | Delta MST (Plasmodium berghei [1]): 17.9 days; Delta MST (Plasmodium berghei [6]): 0 days; Delta MST (Plasmodium berghei [8]): 21.9 days; Delta MST (Plasmodium berghei [10]): 17.8 days; Delta MST (Plasmodium berghei [13]): 26.3 days; Delta MST (Plasmodium berghei [14]): 5 days; Delta MST (Plasmodium berghei [17]): 20.7 days |
| CCN(CC)Cc1cc(Nc2ccnc3cc(Cl)ccc23)cc(-c2cccc(F)c2F)c1O |  | 4 |  | 0.7 days | 2 | 1 | 2 | 3 | 4 | 3 | 22.2 days | 35.1 days | 19.8 days | 16.7 days | 39.4 days | 6.7 days | 33.3 days | 19.8 days | 8.7 mg/kg | 13.7 days |  |
| CC(C)(C)NCc1cc(Nc2ccnc3cc(Cl)ccc23)cc(-c2ccc(F)cc2)c1O |  |  |  | 1.7 days | 1 | 1 | 1 | 1 |  | 3 | 18 days | 11.9 days | 14.4 days | 16.5 days | 15.2 days | 7.5 days | 12.4 days | 16.6 days |  | 8.9 days |  |
| CCN(CC)Cc1cc(Nc2ccnc3cc(Cl)ccc23)cc(-c2cccnc2)c1O |  | 4 |  | 1.8 days | 4 | 1 | 1 | 1 | 3 | 1 | 13.6 days | 18.8 days | 34.8 days | 8.6 days | 20.3 days | 5.4 days | 19.6 days | 37.8 days | 31 mg/kg | 10.6 days | No. of mice cured (Mus musculus [28]): 1 |
| CCN(CC)Cc1cc(Nc2cc[n+]([O-])c3cc(Cl)ccc23)cc(-c2ccc(Cl)cc2)c1O | 5.7 days | 5 | 20.9 days |  | 5 | 2 | 3 | 5 | 5 | 4 |  |  |  |  |  |  |  |  | 9.2 mg/kg |  | Delta MST (Plasmodium berghei [6]): 0.7 days; Delta MST (Plasmodium berghei [10]): 14.2 days; Delta MST (Plasmodium berghei [13]): 36.9 days; Delta MST (Plasmodium berghei [14]): 1.3 days |
| CCN(CC)Cc1cc(Nc2ccnc3cc(Cl)ccc23)cc(-c2cccc(F)c2)c1O |  | 1 |  | 0.4 days | 3 |  | 2 | 2 | 3 | 3 | 23.6 days | 14.8 days | 15.8 days | 23.2 days | 25.1 days | 1.8 days | 12.8 days | 13.8 days | 12.4 mg/kg | 5.6 days | No. of mice cured (Mus musculus [28]): 1 |
| CCN(CC)Cc1cc(Nc2cc[n+]([O-])c3cc(Cl)ccc23)cc(-c2ccc(C(F)(F)F)cc2)c1O | 13.6 days | 2 | 33.6 days |  | 3 | 1 | 2 | 3 | 1 | 2 |  |  |  |  |  |  |  |  | 7.4 mg/kg |  | Delta MST (Plasmodium berghei [29]): 13.2 days; Delta MST (Plasmodium berghei [1]): 12.7 days; Delta MST (Plasmodium berghei [6]): 0.2 days; Delta MST (Plasmodium berghei [8]): 19.7 days; Delta MST (Plasmodium berghei [10]): 27.9 days; Delta MST (Plasmodium berghei [13]): 28.6 days; Delta MST (Plasmodium berghei [14]): 2.6 days; Delta MST (Plasmodium berghei [17]): 16.5 days |
| CCN(CC)Cc1cc(Nc2ccnc3cc(Cl)ccc23)cc(-c2ccc(C(F)(F)F)cc2)c1O |  |  |  | 0 days |  | 1 | 2 | 2 | 1 | 2 | 19.4 days | 11.9 days | 17 days | 18.9 days | 13 days | 2 days | 12 days | 10.1 days | 9.8 mg/kg | 11 days |  |
| CC(C)(C)NCc1cc(Nc2ccnc3cc(Cl)ccc23)cc(-c2ccc(Cl)cc2)c1O [TEBUQUINE] |  | 1 |  | 0.3 days | 2 | 2 | 3 | 3 |  | 4 | 14.9 days | 14.9 days | 17.1 days |  | 19.9 days | 2.3 days |  | 16.4 days |  | 11.4 days | No. of mice cured (Mus musculus [28]): 1 |
